Measurements as given in the EternaBench riboswitch data.

System: MS2 coat protein
Test: apparent Kd, MS2 coat protein; higher = weaker binding; RNA-MaP array; FMN 200 µM where present
In short: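 Designs on Illumina sequencing-chip clusters, transcribed by stalled E. coli RNA polymerase, were exposed to SNAP-549-labelled MS2 coat protein in doubling steps from 0.7 or 1.5 nM up to 3 µM, without and then with constant ligand. The buffer held 100 mM Tris-HCl pH 7.5, 80 mM KCl, 4 mM MgCl2, BSA, DTT, yeast tRNA and Tween-20. Apparent Kd values are medians of filtered per-cluster binding-curve fits to green signal normalised to red-channel RNA signal and control-cluster median Fmax.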

[1] = designed as: OFF switch for flavin mononucleotide, no ligand
[2] = ligand present: flavin mononucleotide, designed as: OFF switch for flavin mononucleotide
[3] = designed as: ON switch for flavin mononucleotide, no ligand
[4] = ligand present: flavin mononucleotide, designed as: ON switch for flavin mononucleotide

Sequence	apparent Kd [1]	apparent Kd [2]	apparent Kd [3]	apparent Kd [4]
UUGUACAUAGGAUAUAGUUGUUUGUACAUGAGGAUCACCCAUGUUAUGUAUGUUUUGUUUCUAGAAGGAUGUUGAU	50.2 nM	38.9 nM		
AGUACCAUGUAGAAGGGAUAUCUGAUUCAGAUAUCAGGAUAUACAUGAGGAUCACCCAUGUAAAUGUACUCCACGAAAGUGGAA	22.1 nM	63.8 nM		
UUGGUAUCUGCAGGAUAUUGUAUUUUAAUACUUCAAGAAGGGCAUUACAUGAGGAUCACCCAUGUUUACAUGGUCAUAUUAGUU	26.1 nM	20.8 nM		
GCUGUAUAUGAGAAGGCGAUCAUGAAACAUGAUCGAGGAUAUCAUGUUUACAUGAGGAUCACCCAUGUAUGGGUAUAAUGCAGC			417 nM	24.1 nM
UCGUAUAUACAAGGAUAUCAAUUAUUGCUAAAUACAACAUGAGGAUCACCCAUGUAACUAUGGAGUGAGAAGGUGUAAUGACUU			740 nM	603 nM
GAUUAAUGCAAGGAUAUGCUAUUAAUUUAUUUUGCAGAAGGUGCAACAUGAGGAUCACCCAUGUUGGAGGGUAU	22.3 nM	33.4 nM		
UGAUCUUUUGUUAGGAUAUGCUGGCUGAAAAGUCAGCAGAAGGGACAUGAGGAUCACCCAUGUUCUCUCUUUUU	9.66 nM	13.6 nM		
ACAUGAGGAUCACCCAUGUUGAAUUAGGAUAUUUGACUGCACAUGAGGUUCUCCCAUGUUCAACCGGAGAAGGGAUUAAUAAUU			318 nM	132 nM
CGCUAUGACAUAGGAUAUUGAUACAUGAGGAUCACCCAUGUCAACCAUGAAGCUCGAAUUGUUGACAAGAAGGAUGUGGUAGCG			157 nM	72.9 nM
UAAUAUUUAUGAUAUUAUUACAUUAGAAGGCAAGACAUGUGGAUACAUGAGGAUCACCCAUGUAUUGAGGAUAUAGACAUAUAU	15.4 nM	19.2 nM		
GUGAACCGUAGGUCGCUGGCUGCACAGGAUAUGAAGGCGUACAUGAGGAUCACCCAUGUUCCCUAUCAGAAGGGUGACAGGAAA			14.8 nM	8.85 nM
GUCAGCUCGUGAGGAUAUACAACACUGCGUCGGCAGUGUAUUAAGAUCACAUGAGGAUCACCCAUGUAGAAGGCACGAGCUGAU	13.4 nM	223 nM		
UACGUACAGAAGAACUCCGGGUCCAGAAGGGACAUGAGGAUCACCCAUGUACCGUUGAUUGCUUGUCAGGAUAUGGACCCAGCC	7.75 nM	26.8 nM		
GGCAGACAUGAGGAUCACCCAUGUGAGGAUAUCGUCAUAGAUGCAAAAGCAUCUAUGACGAGAAGGUACAUGCC	23.2 nM	19.2 nM		
UCAUAAUUGAUCCUAUUUACCAACAUGAGGAUCACCCAUGUGCAGGAUAUGCUAAAGAUAGAUAAGCAGAAGGGCAAAUACAUA	162 nM	756 nM		
GACAUGAGGAUCACCCAUGUCCAACCAGAAGGCCAGAAAUCGAACCCGUGUAUCGGGUCCGAGAUGGAGGAUAUGGGCGCCGAA			72.4 nM	32.4 nM
AAGACAUGAGGAUCACCCAUGUAAAGACCGGUCAAUCAAUGUGAGGAUAUUCCAUAAUUGAUAGGGAAGAAGGCACUGGGUUGA			106 nM	50.2 nM
AAGAAGUCAGGAUAUACAUGAGGAUCACCCAUGUAAAAGAAAGAAAAGGGAAAGAAAAGUAGAAGGGACAAGAA	26.7 nM	32.2 nM		

Sequence	apparent Kd [1]	apparent Kd [2]	apparent Kd [3]	apparent Kd [4]
UGCGUCUAGACAGGAUAUCAAGGACGCCUACAUGAGGAUCACCCAUGUCGGCGGAGCAGCUCCGUUGAGAAGGGUCAUCGCAAC			66.5 nM	24.2 nM
AUGUUGCGAGGAUAUAUUUACUGGUUGUUGUUUGGUUGGGAACAUGAGGAUCACCCAUGUAGAAGGUGCAUAAC	54.5 nM	49.9 nM		
AUAGCGCCCGAGAAGGACGUACCACAUGUUGAUCACCGAUAUAAGGAACGUAGGAUAUUGGACAUGAGGAUCACCCAUGUGGAU			122 nM	47.1 nM
UGCGAGCAGAUCGUCCGCUCACAUGAGGAUCACCCAUGUAGGAGAAGGCGCCAUGAAGGCAGCGGCGAGGAUAUCCUCGUGGGC	78 nM	77.6 nM		
CUUCUGUAAGGAUAUGUAAAUUGCUGGCCACACCAGCACCGGCAGAAGGUACAUGAGGAUCACCCAUGUGGGUU	219 nM	137 nM		
GCAGGCUGCUCUGAAGCUACAUUCGAGGAUAUGAUCCAAGACAUGAGGAUCACCCAUGUAGAAGAUCAGAAGGCGAUGGCUAGG			89.8 nM	9.77 nM
UCAUGGUAGCAGGAUAUGCUUGUAAUUUUUUAUGCAGAAGGGCUUACAUGAGGAUCACCCAUGUGUUAGGUCUA	43.4 nM	66.2 nM		
UAUGUGACACAGAAGGCCAGUCACAUGAGGAUCACCCAUGUAGUAAAGUGGAGGAUAUGUGUGCCUAGCAACUUACUAGCAAGA			107 nM	9.61 nM
UGUGCGUUGAUCUUCGAUCGGAGUACAUGAGGAUCACCCAUGUAGGAUAUUCAAAGACGCAGAUAGAAGAAGGACAUCGGUUUC	10.6 nM	9.43 nM		
UCUUUGUGAGGAUAUCAGUAGUAAAUAAAUAAAAUUACUACUGAGAAGGCACAUGAGGAUCACCCAUGUUCCUU	12.1 nM	24.4 nM		
CCGGAAACGGGUAGCCUGACAUGAGGAUCACCCAUGUGAUCCAAGGAUAUGGAUCCUAAUUGGAUCCAGAAGGUGGUUGGCUAC			76.7 nM	1200 nM
GUGAGUAGUCAGGAUAUGCUGUACAAAAGUACAGCAGAAGGGAUUACAUGAGGAUCACCCAUGUUUACUUCAUG	73.1 nM	279 nM		
ACAAAUGGAGGAUAUACAUGAGGAUCACCCAUGUUUAUCCUACAUAUGUGAUAAUAAUGUAGAAGGCCAUAUGA	12.3 nM	12.3 nM		
GAUUCACAUGAGGAUCACCCAUGUGAGGAUAUAGUGCAGGAGGUGAAUGUCCACCUCUCUAGAAGGCACACGGG	22.3 nM	23.6 nM		
UAGAAGUCAGGAUAUGCAUGGCGGGACUUGCGUCGUGGCGUGCAGAAGGGACAUGAGGAUCACCCAUGUGGAGC	116 nM	169 nM		
ACUUGUAAGCAGAAGGCAGUCAUUAUAUUCGUCAUGUAGACAUGAGGAUCACCCAUGUAUAGUACUGAGGAUAUGCAUCGAUAG	7.84 nM	12.9 nM		
UUGGAUAUCACAGGAUAUGCUAAGGAUACCUUAGCAGAAGGGUGAUCCAUCCUAUGGCUGUACAUGAGGAUCACCCAUGUGUCA			246 nM	73.6 nM
AAGUAGGGAGGAUAUACAUAGAUACAGAUUCGUGUAGAACUACAUGAGGAUCACCCAUGUAGAAGGCCCUAAUA	18.1 nM	41.6 nM		
